Assay results as given in ChEMBL document CHEMBL3868588, “Emestrins: Anti-Cryptococcus Epipolythiodioxopiperazines from Podospora australis” (J Nat Prod, 2016).
Converted amounts (≈) assume the structure as drawn.

Assays:
[1] = system: Cryptococcus neoformans; assay: Antifungal activity against Cryptococcus neoformans H99 after 48 hrs by resazurin-staining based serial dilution method; format: functional; details: var grubii H99 
Outline: (§1)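 Serial dilution per NCCLS guidance in 96-well plates with YM test medium (1% maltose extract, 0.2% yeast extract, 0.4% agar). Compounds in DMSO, diluted in growth medium; amphotericin B positive control. Incubated at 25 °C; C. albicans ATCC 10231 read at 24 h, C. neoformans H99 at 48 h. Visual end point, OD and PrestoBlue resazurin viability; MIC = lowest concentration giving 100% inhibition versus untreated control.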

[2] = system: Candida albicans; assay: Antifungal activity against Candida albicans ATCC 10231 measured after 24 hrs by resazurin-staining based serial dilution method; format: functional; details: ATCC 10231, 24 h; outline: as §1
[3] = Antiproliferative activity against human DU145 cells; format: functional, cell-based; details: DU-145

MIC [1] [µg/mL]	MIC [2] [µg/mL]	Compound	IC50 [3] [nM]
25.6 (≈ 37.8 µM)	> 25.6	COc1ccc2cc1Oc1cc(ccc1OC)[C@H](O)[C@]13SSSS[C@@]4(C(=O)N1C)[C@H](O)C1=COC=C[C@H](OC2=O)[C@H]1N4C3=O	
6.4 (≈ 9.93 µM)	> 25.6	COc1ccc2cc1Oc1cc(ccc1OC)[C@H](O)[C@]13SSS[C@@]4(C(=O)N1C)[C@H](O)C1=COC=C[C@H](OC2=O)[C@H]1N4C3=O	

More lines, now with the values behind:

Compound	MIC [1] [µg/mL]	MIC [2] [µg/mL]	IC50 [3] [nM]
COc1ccc2cc1Oc1cc(ccc1OC)C(=O)O[C@H]1C=COC=C3[C@@H](O)[C@]45SS[C@](C2)(C(=O)N4[C@@H]31)N(C)C5=O	1.6 (≈ 2.68 µM)	> 25.6	
COc1ccc2cc1Oc1cc(ccc1OC)[C@H](O)[C@]13SS[C@@]4(C(=O)N1C)[C@H](O)C1=COC=C[C@H](OC2=O)[C@H]1N4C3=O	0.8 (≈ 1.31 µM)	6.4 (≈ 10.4 µM)	9.3
C[C@@H]1[C@H](O)[C@@H](C)/C=C/C=C/C=C/C=C/C=C/C=C/C=C/[C@H](O[C@@H]2O[C@H](C)[C@@H](O)[C@H](N)[C@@H]2O)C[C@@H]2O[C@](O)(C[C@@H](O)C[C@@H](O)[C@H](O)CC[C@@H](O)C[C@@H](O)CC(=O)O[C@H]1C)C[C@H](O)[C@H]2C(=O)O [AMPHOTERICIN B]	0.8 (≈ 0.866 µM)	1.6 (≈ 1.73 µM)	
